This note sets out measurements from ChEMBL document CHEMBL4038273, “MAO enzymes inhibitory activity of new benzimidazole derivatives including hydrazone and propargyl side chains” (Eur J Med Chem, 2017).

Data set [1] concerns the target T1, Amine oxidase [flavin-containing] A (Homo sapiens, UniProt P21397).
T1 sequence (P21397 whole entry): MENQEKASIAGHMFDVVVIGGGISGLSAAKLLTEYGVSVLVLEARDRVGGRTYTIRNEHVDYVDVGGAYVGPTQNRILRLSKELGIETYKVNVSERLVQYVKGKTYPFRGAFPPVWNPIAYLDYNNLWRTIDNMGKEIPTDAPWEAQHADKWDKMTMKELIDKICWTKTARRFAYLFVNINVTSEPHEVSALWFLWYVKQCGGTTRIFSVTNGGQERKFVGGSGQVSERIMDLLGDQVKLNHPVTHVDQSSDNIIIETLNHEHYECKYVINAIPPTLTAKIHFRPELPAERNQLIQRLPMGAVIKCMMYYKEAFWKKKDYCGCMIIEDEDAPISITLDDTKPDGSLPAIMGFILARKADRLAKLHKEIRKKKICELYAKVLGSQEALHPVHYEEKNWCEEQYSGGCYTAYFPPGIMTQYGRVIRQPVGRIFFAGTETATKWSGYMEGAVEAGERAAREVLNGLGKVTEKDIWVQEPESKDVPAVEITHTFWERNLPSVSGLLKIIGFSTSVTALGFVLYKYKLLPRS
The data set is described as follows: Inhibition of recombinant human MAO-A expressed in baculovirus infected BTI insect cells at 10^-4 to 10^-3 uM using tyramine as substrate pretreated for 30 mins followed by substrate addition incubated for 30 mins measured at 5 mins interval by horse-radish peroxidase/amplex red-based fluorometric method relative to control. As to conditions: 0.5 h; call rule not given here. An outline of the steps:
(§1)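 Recombinant hMAO-A (0.5 U/mL stock) or hMAO-B (0.64 U/mL stock) in phosphate buffer, preincubated with inhibitor (solutions 10^-3 to 10^-9 M in 2% DMSO) for 30 min at 37°C. Working solution (HRP, Amplex Red, tyramine) then added for 30 min at 37°C, with fluorescence (Ex/Em 535/587 nm) read every 5 min. Background-subtracted against DMSO control; quadruplicate.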

For data set [2], the target named is T2, Amine oxidase [flavin-containing] B (Homo sapiens, UniProt P27338).
T2 sequence (P27338 whole entry): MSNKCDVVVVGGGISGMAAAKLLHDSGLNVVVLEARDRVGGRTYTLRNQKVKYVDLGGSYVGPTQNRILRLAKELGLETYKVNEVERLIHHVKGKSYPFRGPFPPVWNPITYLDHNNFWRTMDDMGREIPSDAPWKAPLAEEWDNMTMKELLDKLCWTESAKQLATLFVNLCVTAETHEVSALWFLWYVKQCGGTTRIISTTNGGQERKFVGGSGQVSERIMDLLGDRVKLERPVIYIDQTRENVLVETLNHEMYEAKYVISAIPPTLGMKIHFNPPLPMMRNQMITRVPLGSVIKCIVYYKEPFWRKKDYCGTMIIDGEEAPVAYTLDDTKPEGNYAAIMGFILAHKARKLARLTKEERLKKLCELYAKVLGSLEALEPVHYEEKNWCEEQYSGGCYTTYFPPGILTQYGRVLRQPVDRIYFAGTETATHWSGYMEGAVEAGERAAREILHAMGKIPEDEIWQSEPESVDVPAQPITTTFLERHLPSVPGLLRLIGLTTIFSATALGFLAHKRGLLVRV
The data set is described as follows: Inhibition of recombinant human MAO-B expressed in baculovirus infected BTI insect cells at 10^-4 to 10^-3 uM using tyramine as substrate pretreated for 30 mins followed by substrate addition incubated for 30 mins measured at 5 mins interval by horse-radish peroxidase/amplex red-based fluorometric method. The settings on record: 0.5 h. The procedure, abridged:
as §1

For data set [3], the target named is T1, Amine oxidase [flavin-containing] A. The data set is described as follows: Inhibition of recombinant human MAO-A expressed in baculovirus infected BTI insect cells using tyramine as substrate pretreated for 30 mins followed by substrate addition incubated for 30 mins measured at 5 mins interval by horse-radish peroxidase/amplex red-based fluorometric method. The procedure, abridged:
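Recombinant hMAO-A (0.5 U/mL stock) or hMAO-B (0.64 U/mL stock) in phosphate buffer, preincubated with inhibitor (solutions 10^-3 to 10^-9 M in 2% DMSO) for 30 min at 37°C. Background-subtracted against DMSO control; quadruplicate.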

Data set [4] concerns the target T2, Amine oxidase [flavin-containing] B. In words: Inhibition of recombinant human MAO-B expressed in baculovirus infected BTI insect cells using tyramine as substrate pretreated for 30 mins followed by substrate addition incubated for 30 mins measured at 5 mins interval by horse-radish peroxidase/amplex red-based fluorometric method. In kind it is cell-based.
For the next data set, the species on record is Homo sapiens. The data set is described as follows: Selectivity index, ratio of IC50 for recombinant human MAO-A expressed in baculovirus infected BTI insect cells to IC50 for recombinant human MAO-B expressed in baculovirus infected BTI insect cells. An outline of the steps:
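Selectivity index calculated as IC50(MAO-A)/IC50(MAO-B), with both IC50 values from the fluorometric tyramine/HRP/Amplex Red inhibition assay.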

What is called IC50 is the point on the concentration scale where inhibition reaches its midpoint. On to `C#CCn1c(-c2ccc(C(=O)N/N=C/c3cccs3)cc2)nc2ccccc21`, for which the “inhibition (INH)” value in data set [1] and in data set [2] was “Not Active” in each case. The figures for the half-maximal inhibitory concentration (IC50) in data set [3] and in data set [4] were no less than 1000 µM and no less than 100 µM, respectively.

For `C#CCn1c(-c2ccc(C(=O)N/N=C/c3cc(OC)cc(OC)c3)cc2)nc2ccccc21`, in the data set listed under Homo sapiens, the Ratio IC50 was greater than 3.96. In addition, the “inhibition (INH)” value in data set [1] was less than 50%. For the same molecule, the IC50 is no less than 100 µM in data set [3] and 25.2 µM in data set [4].

With `C#CCn1c(-c2ccc(C(=O)N/N=C/c3cccc(O)c3)cc2)nc2ccccc21`, the “inhibition (INH)” value in data set [1] and in data set [2] was “Not Active” each time. Also, the IC50 in data set [3] and in data set [4] was no less than 1000 µM each time.

Regarding `C#CCn1c(-c2ccc(C(=O)N/N=C/c3ccc([N+](=O)[O-])s3)cc2)nc2ccccc21`, the Ratio IC50 in the data set listed under Homo sapiens worked out at 30.7. In addition, the IC50 is 27.1 µM in data set [3] and 0.881 µM in data set [4].

Turning to `C#CCn1c(-c2ccc(C(=O)N/N=C/c3ccc(O)cc3)cc2)nc2ccccc21`, the Ratio IC50 in the data set listed under Homo sapiens was 1.43. Further, the figures for the IC50 in data set [3] and in data set [4] were 2.82 µM and 1.97 µM, respectively.

As to `C#CCn1c(-c2ccc(C(=O)N/N=C/c3cc(O)cc(O)c3)cc2)nc2ccccc21`, the Ratio IC50 in the data set listed under Homo sapiens turned out to be 1.9. Moreover, the results for the half-maximal inhibitory concentration (IC50) in data set [3] and in data set [4] were 19.6 µM and 10.3 µM, respectively.

`C#CCn1c(-c2ccc(C(=O)N/N=C/c3ccc(OC)cc3)cc2)nc2ccccc21`: the Ratio IC50 in the data set filed under Homo sapiens is 22.3. Further, the results for the IC50 in data set [3] and in data set [4] were 43.3 µM and 1.94 µM, respectively.

For `C#CCn1c(-c2ccc(C(=O)N/N=C/c3ccccc3OC)cc2)nc2ccccc21`, the “inhibition (INH)” value in data set [1] and in data set [2] was “Not Active” in each case. Further, the concentration for half-maximal inhibition (IC50) in data set [3] and in data set [4] was no less than 1000 µM in each case.

`C#CCn1c(-c2ccc(C(=O)N/N=C/c3cccc(OC)c3)cc2)nc2ccccc21`: the Ratio IC50 in the data set filed under Homo sapiens is greater than 7.93. The “inhibition (INH)” value in data set [1] is listed as less than 50%. The IC50 in data set [3] is no less than 100 µM; in data set [4] it was 12.6 µM.

Take `C#CCn1c(-c2ccc(C(=O)N/N=C/c3cccn3C)cc2)nc2ccccc21`: in the data set filed under Homo sapiens, the Ratio IC50 is greater than 8.22. Also, the “inhibition (INH)” value in data set [1] is on record as less than 50%. Further, the concentration for half-maximal inhibition (IC50) in data set [3] was no less than 100 µM; in data set [4], 12.2 µM.

As for `C#CCn1c(-c2ccc(C(=O)N/N=C/c3cccc(OC)c3OC)cc2)nc2ccccc21`, in the data set listed under Homo sapiens, the Ratio IC50 is 2.89. The IC50 came to 53.5 µM in data set [3] and 18.5 µM in data set [4].

Turning to `C#CCn1c(-c2ccc(C(=O)N/N=C/c3ccc(Cl)cc3)cc2)nc2ccccc21`, in the data set listed under Homo sapiens, the Ratio IC50 is greater than 9.85. In addition, in data set [1], the “inhibition (INH)” value is less than 50%. In addition, the values for the IC50 in data set [3] and in data set [4] were no less than 100 µM and 10.2 µM, respectively.

As for `C#CCn1c(-c2ccc(C(=O)N/N=C/c3ccc[nH]3)cc2)nc2ccccc21`, the “inhibition (INH)” value in data set [1] and in data set [2] was “Not Active” in each case. Moreover, the half-inhibitory concentration (IC50) in data set [3] and in data set [4] was no less than 1000 µM throughout.
